Results taken from ChEMBL document CHEMBL3421565, “β-D-2'-C-Methyl-2,6-diaminopurine Ribonucleoside Phosphoramidates are Potent and Selective Inhibitors of Hepatitis C Virus (HCV) and Are Bioconverted Intracellularly to Bioactive 2,6-Diaminopurine and Guanosine 5'-Triphosphate Forms” (J Med Chem, 2015).
Calls of active or inactive are those of the source. The calls are words filed in the database; no cut-off is given here.

Columns and labels:
[1] = (§1) Inhibition of HCV C-terminal His-tagged NS5Bdelta21 enzyme assessed as reduction in NS5B-mediated RNA polymerization using [32P]-GpG primer, RNA template and rNTP nucleotide mix incubated for 120 mins by PAGE method; design: species or system Hepacivirus hominis
In short: (§2)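 Purified NS5BΔ21 (C-terminal His tag), 1 μM, at 30 °C with 1 μM 20-mer RNA template and 1 μM ³²P-GpG primer. Buffer was 40 mM Tris pH 7.5, 6 mM NaCl, 2 mM MgCl₂. Started with 10 μM NTP mix, 1 μM competing NTP and triphosphate inhibitor at 0–100 μM. Products run on 20% denaturing PAGE and quantified; IC₅₀ calculated.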

Hepacivirus hominis [2] = test: as §1; in short: as §2
Hepacivirus hominis [3] = test: Inhibition of HCV C-terminal His-tagged NS5Bdelta21 enzyme assessed as induction of pausing at sites of AMP incorporation during NS5B-mediated RNA polymerization using [32P]-GpG primer, RNA template and rNTP nucleotide mix incubated for 120 mins by PAGE method
In short: as §2, with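 “μM. Stopped at 120 min with EDTA/formamide.” for “μM.”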

Hepatocyte [4] = test: (§3) Drug level in human primary hepatocytes treated with 50 uM Ethyl 3-(2-(((R)-(((2R,3R,4R,5R)-5-(2,6-Diamino-9H-purin-9-yl)-3,4-dihydroxy-4-methyltetrahydrofuran-2-yl)methoxy)(((S)-1-ethoxy-1-oxopropan-2-yl)amino)phosphoryl)oxy)phenyl)-propanoate assessed as compound formation incubated for 4 hrs at 37 degC by LC-MS/MS method; format: ADME, cell-based
In short: (§4)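 Freshly plated primary human hepatocytes seeded at 1 × 10⁶ per well and acclimated overnight, then given 50 μM compound for 4 h at 37 °C. After two ice-cold PBS washes, extraction ran overnight at −20 °C in 70% methanol with 20 nM ddATP. Dried extracts went to LC–MS/MS for intracellular metabolites, as three replicates from one plate, ±SD.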

[5] = as §3, with “HuH7 cells” for “primary hepatocytes”; format: ADME, cell-based; details: huh-7, 4 h
In short: (§5)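 Huh-7 cells seeded at 1 × 10⁶ per well and exposed to 50 μM compound after attachment, 4 h at 37 °C. Cells washed twice with ice-cold PBS, then extracted overnight at −20 °C in 70% methanol containing 20 nM ddATP. Supernatants were dried and analysed by LC–MS/MS for parent nucleoside and its mono-, di- and triphosphates (pmol/10⁶ cells).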

Hepatocyte [6] = test: Drug level in human primary hepatocytes treated with 50 uM beta-D-2,6-diaminopurine nucleoside assessed as compound formation incubated for 4 hrs at 37 degC by LC-MS/MS method; format: ADME, cell-based; in short: as §4
[7] = Drug level in human HuH7 cells treated with 50 uM beta-D-2,6-diaminopurine nucleoside assessed as compound formation incubated for 4 hrs at 37 degC by LC-MS/MS method; format: ADME, cell-based; details: huh-7, 4 h; in short: as §5
[8] = (§6) Drug level in human HuH7 cells treated with 50 uM Isopropyl 3-(2-(((S)-(((2R,3S,4R,5R)-5-(2,6-Diamino-9H-purin-9-yl)-3,4-dihydroxy-4-methyltetrahydrofuran-2-yl)methoxy)-(((S)-1-isopropoxy-1-oxopropan-2-yl)amino)phosphoryl)oxy)-phenyl)propanoate 15c(Sp) and Isopropyl 3-(2-(((R)-(((2R,3S,4R,5R)-5-(2,6-Diamino-9H-purin-9-yl)-3,4-dihydroxy-4-methyltetrahydrofuran-2-yl)methoxy)(((S)-1-isopropoxy-1-oxopropan-2-yl)amino)phosphoryl)oxy)phenyl)propanoate assessed as compound formation incubated for 4 hrs at 37 degC by LC-MS/MS method; format: ADME, cell-based; details: huh-7, 4 h; in short: as §5
Hepatocyte [9] = test: as §6, with “primary hepatocytes” for “HuH7 cells”; format: ADME, cell-based; in short: as §4
Hepatitis C virus = test: Antiviral activity against HCV infected in human HuH7 cells assessed as reduction in replicon RNA levels incubated for 5 days by RT-PCR assay; format: functional, organism-based, Hepacivirus hominis; details: Huh-7, 120 h
In short: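 Huh-7 clone B cells carrying HCV replicon RNA, seeded at 3000 cells/well; compounds added in dose response in triplicate right after seeding. Incubated 5 days at 37 °C, 5% CO₂. Total RNA extracted; replicon RNA and rRNA internal control co-amplified by one-step multiplex real-time RT-PCR. Antiviral effect taken as ΔCt versus no-drug control; cytotoxicity read from rRNA reduction.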

Vero = test: Cytotoxicity against African green monkey Vero cells assessed as reduction in cell viability incubated for 5 days by Cell-titer 96 aqueous one solution cell proliferation assay; format: cell-based; details: chlorocebus sabaeus, vero, 120 h
HepG2 [10] = test: Mitochondrial toxicity in human HepG2 cells assessed as effect on mitochondrial cytochrome c oxidase subunit 2 DNA level incubated for 14 days by real-time PCR method; format: cell-based; details: hepg2, 336 h
In short: (§7)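 HepG2 cells in DMEM with 4.5 g/L glucose and 10% heat-inactivated FBS, seeded at 5000 cells/well on collagen; compounds added 1 day later at final 1–50 μM. Medium and compound renewed every 3–4 days for 14 days; duplicates in two independent experiments. COXII mtDNA and nuclear β-actin DNA measured by real-time PCR, normalised to untreated control; IC₅₀ calculated.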

HepG2 [11] = test: Mitochondrial toxicity in human HepG2 cells assessed as effect on nuclear beta-actin DNA level incubated for 14 days by real-time PCR method; format: cell-based; details: hepg2, 336 h; in short: as §7
HepG2 [12] = test: Mitochondrial toxicity in human HepG2 cells assessed as induction of lactic acid levels at 1 uM incubated for 14 days; format: cell-based; details: hepg2, 336 h
In short: (§8)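 After 14 days of HepG2 exposure to compound (same culture regimen as the mtDNA assay), lactic acid in culture supernatant quantified with a D-/L-lactic acid kit by absorbance. Results expressed as % lactic acid over % nuclear DNA (β-actin control); mean of triplicates from a single plate.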

HepG2 [13] = test: Mitochondrial toxicity in human HepG2 cells assessed as induction of lactic acid levels at 10 uM incubated for 14 days; format: cell-based; details: hepg2, 336 h; in short: as §8
HepG2 [14] = test: Mitochondrial toxicity in human HepG2 cells assessed as induction of lactic acid levels at 50 uM incubated for 14 days; format: cell-based; details: hepg2, 336 h; in short: as §8
[15] = Drug metabolism in human HuH7 cells assessed as 2'-C-Me-DAPN-TP level per million cells at 50 uM incubated for 4 hrs at 37 degC by LC-MS/MS method; format: ADME, cell-based; details: huh-7, 4 h
In short: (§9)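 Huh-7 cells (after attachment) or freshly plated primary human hepatocytes (after overnight acclimatation), 1 × 10⁶ cells/well, exposed to 50 μM compound for 4 h at 37 °C. Cells washed twice with ice-cold PBS and extracted overnight at −20 °C in 70% methanol containing 20 nM ddATP. Mono-, di- and triphosphates quantified by LC–MS/MS as pmol/10⁶ cells; three replicates.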

[16] = Drug metabolism in human HuH7 cells assessed as 2'-C-Me-GTP level at 50 uM incubated for 4 hrs at 37 degC by LC-MS/MS method; format: ADME, cell-based; details: huh-7, 4 h; in short: as §9
[17] = Drug metabolism in human primary hepatocytes assessed as 2'-C-Me-DAPN-TP level at 50 uM incubated for 4 hrs at 37 degC by LC-MS/MS method; format: ADME, cell-based, Hepatocyte; in short: as §9

With `C[C@@]1(O)[C@H](O)[C@@H](COP(=O)(O)OP(=O)(O)OP(=O)(O)O)O[C@H]1n1cnc2c(N)nc(N)nc21` the IC50 [1] was 3.4 µM, the inhibition (Hepacivirus hominis [2]) was “Dose-dependent effect” and the inhibition (Hepacivirus hominis [3]) was “Active”. For the same compound, the Drug metabolism (Hepatocyte [4]) was “metabolite_detected”, the Drug metabolism [5] was “metabolite_detected” and the Drug metabolism (Hepatocyte [6]) was “metabolite_detected”. For the same compound, the Drug metabolism [7] was “metabolite_detected”, the Drug metabolism [8] was “metabolite_detected” and the Drug metabolism (Hepatocyte [9]) was “metabolite_detected”.
In the case of `CC(C)OC(=O)CCc1ccccc1OP(=O)(N[C@@H](C)C(=O)OC(C)C)OC[C@H]1O[C@@H](n2cnc3c(N)nc(N)nc32)[C@](C)(O)[C@H]1O` (stereo not given in full), the EC50 (Hepatitis C virus) is reported as 0.7 µM, the EC90 (Hepatitis C virus) is reported as 2.5 µM and the CC50 (Vero) is reported as greater than 100 µM. It also gave a CC50 (HepG2 [10]) greater than 50 µM, a CC50 (HepG2 [11]) greater than 50 µM and an Activity (HepG2 [12]) of 90%. The Activity (HepG2 [13]) was 81%, the Activity (HepG2 [14]) was 80% and the Drug metabolism [15] was “metabolite_detected”. The Drug metabolism [16] was “metabolite_detected” and the Drug metabolism [17] was “metabolite_detected”.
